Test: protection of E. coli UTI89 from K1F – UTI89 strain, C7 control, set 4, capsule biogenesis inhibitor project, confirmation (AID 504768)
Conditions: E. coli UTI89 K1F phage lysis inhibition, OD600; measured here: cytotoxicity CC50
Outline: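 Test system: E. coli UTI89 (K1) and kpsM mutant bacterial cultures; dosing: DMSO at 1% final; schedule: 1.25 h compound pre-incubation at 37 °C shaking, lysis read 3 h post-phage; detection: OD600 absorbance; control set: kpsM mutant resisting phage; repeats: four replicate wells per compound concentration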

Which CC50 does the source give for O=C(Nc1nc2c(Cl)cc(Cl)cc2s1)c1ccccn1 here?
Its CC50 is 3.55 µM.

For O=C(Nc1nc2c(F)cccc2s1)c1ccccn1, which CC50 is on record?
The CC50 was 2.56 µM.

With O=C(Nc1nc2ccccc2s1)c1ccncc1 as the compound, how does the CC50 read?
Its CC50 is 104 µM.

Which CC50 does the source give for O=C(Nc1nc2c(F)cc(F)cc2s1)c1ccccc1 here?
The CC50 was 30.9 µM.

With O=C(Nc1nc2ccccc2s1)c1cccnc1 as the compound, how does the CC50 read?
The CC50 was 129 µM.

For O=C(Nc1nc2ccc(F)cc2s1)c1ccccn1, which CC50 is on record?
Its CC50 is 3.32 µM.

For Cc1cc(C)c2nc(NC(=O)c3ccccn3)sc2c1, which CC50 is on record?
The CC50 was 6.19 µM.

With O=C(Nc1nc2c(F)cc(F)cc2s1)c1cccnc1 as the compound, how does the CC50 read?
Its CC50 is > 300 µM.

For O=C(Nc1nc2c(F)cc(F)cc2s1)c1ccncc1, which CC50 is on record?
Its CC50 is 71.8 µM.

From PubChem BioAssay AID504768 (Southern Research Specialized Biocontainment Screening …, 2011)
